# Data: ChEMBL document CHEMBL4043276, “Design, synthesis and biological evaluation of 2-acetyl-5-O-(amino-alkyl)phenol derivatives as multifunctional agents for the treatment of Alzheimer's disease” (Bioorg Med Chem Lett, 2017)
# Tested on: not listed separately
# Test: Antioxidant activity assessed as trolox equivalent of […]-induced radical scavenging activity measured every minute for 90 mins by ORAC fluorescein assay
# Type: functional
# Details: not given
# Summary of the method: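 Measured by the ORAC-FL fluorescein method. Values are given as μM Trolox equivalent per μM of test compound.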
row,Structure (SMILES),Activity [equiv]
1,CC(=O)c1ccc(OCCCCCN2CCN(Cc3ccccc3)CC2)cc1O,1.3
2,CC(=O)c1ccc(OCCCN2CCN(c3ccccn3)CC2)cc1O,0.98
3,CC(=O)c1ccc(OCCCCCN2CCCC2)cc1O,1
4,CC(=O)c1ccc(OCCCCN2CCN(Cc3ccccc3)CC2)cc1O,1.4
5,CC(=O)c1ccc(OCCCN2CCN(c3ncccn3)CC2)cc1O,0.95
6,CC(=O)c1ccc(OCCCN2CCCC2)cc1O,1
7,CC(=O)c1ccc(OCCCCN2CCCC2)cc1O,1

# Molecular target: Acetylcholinesterase (Electrophorus electricus, UniProt O42275)
# Test: Inhibition of electric eel AChE using acetylthiocholine as substrate incubated for 15 mins by Ellman's method
# Details: not given
# Acetylcholinesterase, sequence (O42275 whole entry): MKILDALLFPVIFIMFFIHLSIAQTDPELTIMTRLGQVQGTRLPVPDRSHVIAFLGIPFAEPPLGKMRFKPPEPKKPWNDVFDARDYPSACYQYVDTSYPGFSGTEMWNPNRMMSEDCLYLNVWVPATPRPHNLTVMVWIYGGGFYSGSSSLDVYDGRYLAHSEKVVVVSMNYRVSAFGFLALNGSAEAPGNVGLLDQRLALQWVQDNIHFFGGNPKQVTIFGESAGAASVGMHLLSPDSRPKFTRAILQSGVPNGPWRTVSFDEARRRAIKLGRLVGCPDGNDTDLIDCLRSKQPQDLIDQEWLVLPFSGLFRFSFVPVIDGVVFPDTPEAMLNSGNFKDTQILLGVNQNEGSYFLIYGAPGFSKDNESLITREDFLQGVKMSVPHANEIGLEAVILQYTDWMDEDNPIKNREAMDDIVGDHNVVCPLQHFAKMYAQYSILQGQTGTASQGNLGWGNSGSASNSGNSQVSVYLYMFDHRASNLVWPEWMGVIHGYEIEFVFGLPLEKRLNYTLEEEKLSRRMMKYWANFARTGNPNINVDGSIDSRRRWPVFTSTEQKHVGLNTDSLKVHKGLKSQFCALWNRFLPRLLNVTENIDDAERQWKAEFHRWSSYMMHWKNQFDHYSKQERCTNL
row,Structure (SMILES),IC50 [µM]
1,CC(=O)c1ccc(OCCCCCN2CCN(Cc3ccccc3)CC2)cc1O,8.5
2,CC(=O)c1ccc(OCCCN2CCN(c3ccccn3)CC2)cc1O,15.2
3,CC(=O)c1ccc(OCCCCCN2CCCC2)cc1O,6.3
4,CC(=O)c1ccc(OCCCCN2CCN(Cc3ccccc3)CC2)cc1O,2.2
5,CC(=O)c1ccc(OCCCN2CCN(c3ncccn3)CC2)cc1O,26.3
6,CC(=O)c1ccc(OCCCN2CCCC2)cc1O,41.3
7,CC(=O)c1ccc(OCCCCN2CCCC2)cc1O,16.7

# Molecular target: BuChE (butyrylcholinesterase) (Equus caballus, UniProt P81908)
# Test: Inhibition of equine serum BuChE at 50 uM incubated for 15 mins by Ellman's method relative to control
# Details: horse
# BuChE (butyrylcholinesterase), sequence (P81908 whole entry): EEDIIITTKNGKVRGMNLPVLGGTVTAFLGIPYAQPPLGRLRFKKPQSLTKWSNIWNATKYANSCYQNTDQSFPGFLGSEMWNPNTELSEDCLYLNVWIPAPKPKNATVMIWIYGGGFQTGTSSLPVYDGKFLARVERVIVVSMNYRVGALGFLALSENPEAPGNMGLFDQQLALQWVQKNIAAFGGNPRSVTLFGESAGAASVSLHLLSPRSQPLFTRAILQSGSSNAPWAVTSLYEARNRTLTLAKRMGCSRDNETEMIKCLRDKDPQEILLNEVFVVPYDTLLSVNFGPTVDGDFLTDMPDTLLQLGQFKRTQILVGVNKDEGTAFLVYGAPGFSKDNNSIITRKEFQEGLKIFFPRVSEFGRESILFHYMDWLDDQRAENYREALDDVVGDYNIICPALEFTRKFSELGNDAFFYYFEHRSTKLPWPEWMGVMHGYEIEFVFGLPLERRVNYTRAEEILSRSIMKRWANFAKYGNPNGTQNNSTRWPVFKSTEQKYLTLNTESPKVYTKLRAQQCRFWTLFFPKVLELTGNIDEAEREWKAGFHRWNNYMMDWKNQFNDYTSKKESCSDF
row,Structure (SMILES),"inhibition at 0.25 h, 50 µM [%]"
1,CC(=O)c1ccc(OCCCN2CCN(c3ccccn3)CC2)cc1O,8.8
2,CC(=O)c1ccc(OCCCCN2CCN(Cc3ccccc3)CC2)cc1O,11.5
3,CC(=O)c1ccc(OCCCN2CCN(c3ncccn3)CC2)cc1O,< 5
4,CC(=O)c1ccc(OCCCN2CCCC2)cc1O,< 5
5,CC(=O)c1ccc(OCCCCN2CCCC2)cc1O,18.4

# Molecular target: Cholinesterase (Equus caballus, UniProt P81908)
# Type: ADME
# Details: not given
# Cholinesterase, sequence (P81908 whole entry): as above
row,Structure (SMILES),IC50 [µM]
1,CC(=O)c1ccc(OCCCCCN2CCN(Cc3ccccc3)CC2)cc1O,46.1
2,CC(=O)c1ccc(OCCCCCN2CCCC2)cc1O,37.2

# Molecular target: T1, Amine oxidase [flavin-containing] B (Homo sapiens, UniProt P27338)
# T1 sequence (P27338 whole entry): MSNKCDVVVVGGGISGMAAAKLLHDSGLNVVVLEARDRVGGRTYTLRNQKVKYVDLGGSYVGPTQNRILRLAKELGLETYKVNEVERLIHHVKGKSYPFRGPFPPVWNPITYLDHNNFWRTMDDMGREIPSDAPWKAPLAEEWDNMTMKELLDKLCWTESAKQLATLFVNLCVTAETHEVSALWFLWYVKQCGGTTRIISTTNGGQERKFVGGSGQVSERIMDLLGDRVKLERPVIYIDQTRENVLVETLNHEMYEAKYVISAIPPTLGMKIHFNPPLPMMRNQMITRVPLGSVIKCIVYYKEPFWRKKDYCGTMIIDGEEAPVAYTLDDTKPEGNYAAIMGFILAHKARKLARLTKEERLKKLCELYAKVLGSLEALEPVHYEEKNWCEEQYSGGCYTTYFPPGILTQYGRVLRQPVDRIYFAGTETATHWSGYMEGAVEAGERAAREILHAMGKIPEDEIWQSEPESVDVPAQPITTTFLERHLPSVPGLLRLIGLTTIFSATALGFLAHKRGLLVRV
# Details: not given
row,Structure (SMILES),IC50 [µM]
1,CC(=O)c1ccc(OCCCCCN2CCN(Cc3ccccc3)CC2)cc1O,26.8
2,CC(=O)c1ccc(OCCCN2CCN(c3ccccn3)CC2)cc1O,11.7
3,CC(=O)c1ccc(OCCCCCN2CCCC2)cc1O,3.5
4,CC(=O)c1ccc(OCCCCN2CCN(Cc3ccccc3)CC2)cc1O,15.9
5,CC(=O)c1ccc(OCCCN2CCN(c3ncccn3)CC2)cc1O,15.1
6,CC(=O)c1ccc(OCCCN2CCCC2)cc1O,0.62
7,CC(=O)c1ccc(OCCCCN2CCCC2)cc1O,1.8

# Tested on: not listed separately
# Test: Selectivity index, ratio of IC50 for equine serum BuChE to IC50 for electric eel AChE
# Details: not given
# Summary of the method: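 IC50 values for E. electricus AChE and equine serum BuChE came from a modified Ellman assay, each the mean of three independent experiments run in triplicate. The selectivity index is the ratio of the two IC50 values.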
row,Structure (SMILES),Ratio IC50
1,CC(=O)c1ccc(OCCCCCN2CCN(Cc3ccccc3)CC2)cc1O,5.4
2,CC(=O)c1ccc(OCCCCCN2CCCC2)cc1O,5.9

# Tested on: not listed separately
# Test: Effective permeability of the compound by PAMPA
# Type: physicochemical
# Details: read-out: Peff
row,Structure (SMILES),Papp [×10⁻⁶ cm/s]
1,Clc1cccc(Cl)c1N=C1NCCN1 [CLONIDINE],5.1 to 5.3
2,Cn1c(=O)c2[nH]cnc2n(C)c1=O.O [THEOPHYLLINE],0.1 to 0.12
3,CCn1cc(C(=O)O)c(=O)c2cc(F)c(N3CCNCC3)cc21 [NORFLOXACIN],0.1 to 0.42
4,CCn1cc(C(=O)O)c(=O)c2cc(F)c(N3CCNCC3)nc21 [ENOXACIN],0.47 to 0.9
5,Cn1c(=O)c2c(ncn2C)n(C)c1=O [CAFFEINE],1.28 to 1.3
6,CN1C(C(=O)Nc2ccccn2)=C(O)c2ccccc2S1(=O)=O [PIROXICAM],0.72 to 2.5
7,C[C@]12CC[C@H]3[C@@H](CCC4=CC(=O)CC[C@@]43C)[C@@H]1CC[C@@H]2O [TESTOSTERONE],16.3 to 17

# Molecular target: T2, Amine oxidase [flavin-containing] A (Homo sapiens, UniProt P21397)
# T2 sequence (P21397 whole entry): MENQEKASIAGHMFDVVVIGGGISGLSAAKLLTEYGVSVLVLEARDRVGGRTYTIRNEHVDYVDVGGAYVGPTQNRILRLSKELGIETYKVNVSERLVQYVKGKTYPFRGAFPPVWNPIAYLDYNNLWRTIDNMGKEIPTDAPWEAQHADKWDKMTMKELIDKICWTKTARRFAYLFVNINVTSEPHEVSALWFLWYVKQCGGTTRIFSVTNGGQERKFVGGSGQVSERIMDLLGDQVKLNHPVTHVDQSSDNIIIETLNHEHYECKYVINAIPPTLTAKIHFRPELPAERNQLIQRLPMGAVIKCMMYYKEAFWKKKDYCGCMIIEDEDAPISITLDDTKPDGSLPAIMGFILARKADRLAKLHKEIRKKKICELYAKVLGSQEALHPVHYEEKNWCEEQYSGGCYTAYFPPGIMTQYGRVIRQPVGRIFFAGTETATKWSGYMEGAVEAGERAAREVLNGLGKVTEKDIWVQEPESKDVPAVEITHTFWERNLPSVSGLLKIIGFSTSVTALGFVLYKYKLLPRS
# Test: Inhibition of recombinant human MAO-A at 10 uM using kynuramine as substrate after 30 mins by fluorescence method relative to control
# Details: 0.5 h
row,Structure (SMILES),inhibition at 10 µM [%]
1,CC(=O)c1ccc(OCCCCCN2CCN(Cc3ccccc3)CC2)cc1O,< 5
2,CC(=O)c1ccc(OCCCN2CCN(c3ccccn3)CC2)cc1O,< 5
3,CC(=O)c1ccc(OCCCCCN2CCCC2)cc1O,< 5
4,CC(=O)c1ccc(OCCCCN2CCN(Cc3ccccc3)CC2)cc1O,< 5
5,CC(=O)c1ccc(OCCCN2CCN(c3ncccn3)CC2)cc1O,< 5
6,CC(=O)c1ccc(OCCCN2CCCC2)cc1O,< 5
7,CC(=O)c1ccc(OCCCCN2CCCC2)cc1O,< 5
